Source: ChEMBL document CHEMBL5143722, “Antimicrobial Peptides against Multidrug-Resistant Pseudomonas aeruginosa Biofilm from Cystic Fibrosis Patients” (J Med Chem, 2022)
The source made the active and inactive calls. The calls are words filed in the database; no cut-off is given here.

Key:
Pseudomonas aeruginosa [1] = assay: Antibiofilm activity against Pseudomonas aeruginosa clinical isolate 629 assessed as inhibition of biofilm formation at sub-inhibitory concentration incubated for 24 hrs by crystal violet staining based microtiter plate method; format: functional, organism-based
Summary of the method: (§1)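 Washed overnight cultures in BM2 medium at 1 × 10^6 CFU/mL with 2-fold serial peptide dilutions in a U-bottom 96-well plate. Incubated 24 h at 37 °C without agitation. Unattached cells washed off, then 0.1% crystal violet stain read at 590 nm. No-bacteria blanks. Biomass expressed as % of untreated biofilm. At least three biological repeats.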

Pseudomonas aeruginosa [2] = assay: Antibiofilm activity against Pseudomonas aeruginosa clinical isolate 25 assessed as inhibition of biofilm formation at sub-inhibitory concentration incubated for 24 hrs by crystal violet staining based microtiter plate method; format: functional, organism-based; summary of the method: as §1
Pseudomonas aeruginosa [3] = assay: Antibiofilm activity against Pseudomonas aeruginosa clinical isolate 72 assessed as inhibition of biofilm formation at sub-inhibitory concentration incubated for 24 hrs by crystal violet staining based microtiter plate method; format: functional, organism-based; summary of the method: as §1
Pseudomonas aeruginosa [4] = assay: Antibiofilm activity against Pseudomonas aeruginosa clinical isolate 24 assessed as inhibition of biofilm formation at sub-inhibitory concentration incubated for 24 hrs by crystal violet staining based microtiter plate method; format: functional, organism-based; summary of the method: as §1
Pseudomonas aeruginosa [5] = assay: Induction of biofilm degradation of Pseudomonas aeruginosa clinical isolate 29 at 50 uM incubated for 1 hr by crystal violet staining analysis relative to control; format: functional
Summary of the method: (§2)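 Bacteria at 1 × 10^6 CFU/mL in BM2 grown static at 37 °C for 24 h to form biofilm. Wells rinsed of unattached cells, then exposed for 1 h to serial peptide dilutions (1.56–50 μM). Washed, stained with 0.1% crystal violet, A590 read. Biomass given as % of untreated biofilm; no-bacteria wells as blanks. At least three biological repeats.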

Pseudomonas aeruginosa [6] = assay: Induction of biofilm degradation of Pseudomonas aeruginosa clinical isolate 40 at 50 uM incubated for 1 hr by crystal violet staining analysis relative to control; format: functional; summary of the method: as §2
Pseudomonas aeruginosa [7] = assay: Inhibition of biofilm formation of Pseudomonas aeruginosa clinical isolate 24 derived from cystic fibrosis patient sputum at 0.78 to 25 uM by crystal violet based staining analysis; format: functional, organism-based; settings: dose 0.78-25 µM
Summary of the method: (§3)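 CF patient sputum diluted 10-fold with BM2, bacteria added with serial peptide dilutions starting from the highest MIC per isolate. Inoculum suspension 1 × 10^6 CFU/mL. Incubated 24 h at 37 °C without agitation. Unattached cells washed away, then 0.1% crystal violet staining and A590. Biomass given as % of untreated, with no-bacteria blanks.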

Pseudomonas aeruginosa [8] = assay: Inhibition of biofilm formation of Pseudomonas aeruginosa clinical isolate 24 derived from cystic fibrosis patient sputum at 0.09 to 3.12 uM by crystal violet based staining analysis; format: functional, organism-based; settings: dose 0.09-3.12 µM; summary of the method: as §3
Pseudomonas aeruginosa [9] = assay: Induction of biofilm degradation of Pseudomonas aeruginosa clinical isolate 40 at sub MIC concentration incubated for 1 hr by crystal violet staining analysis; format: functional; summary of the method: as §2
Pseudomonas aeruginosa [10] = assay: Induction of biofilm degradation of Pseudomonas aeruginosa clinical isolate 24 incubated for 1 hr by crystal violet staining analysis relative to control; format: functional; settings: dose 50.0 µM; summary of the method: as §2
Pseudomonas aeruginosa [11] = assay: Induction of biofilm degradation of Pseudomonas aeruginosa clinical isolate 59 at <12.5 uM incubated for 1 hr by crystal violet staining analysis; format: functional; summary of the method: as §2
Pseudomonas aeruginosa [12] = assay: Induction of biofilm degradation of Pseudomonas aeruginosa clinical isolate 995 at 50 uM incubated for 1 hr by crystal violet staining analysis relative to control; format: functional; summary of the method: as §2
Pseudomonas aeruginosa [13] = assay: Induction of biofilm degradation of Pseudomonas aeruginosa clinical isolate 71 at 50 uM incubated for 1 hr by crystal violet staining analysis relative to control; format: functional; summary of the method: as §2
Pseudomonas aeruginosa [14] = assay: Drug resistance in Pseudomonas aeruginosa PAO1 in BM2 medium assessed as fold change in MIC
Pseudomonas aeruginosa [15] = assay: Antibiofilm activity against Pseudomonas aeruginosa clinical isolate 53 assessed as inhibition of biofilm formation at sub-inhibitory concentration incubated for 24 hrs by crystal violet staining based microtiter plate method; format: functional, organism-based; summary of the method: as §1
Pseudomonas aeruginosa [16] = assay: Induction of biofilm degradation of Pseudomonas aeruginosa clinical isolate 53 at 50 uM incubated for 1 hr by crystal violet staining analysis relative to control; format: functional; summary of the method: as §2
Pseudomonas aeruginosa [17] = assay: Induction of biofilm degradation of Pseudomonas aeruginosa clinical isolate 53 at sub MIC concentration incubated for 1 hr by crystal violet staining analysis; format: functional; summary of the method: as §2
Pseudomonas aeruginosa [18] = assay: Induction of biofilm degradation of Pseudomonas aeruginosa PAO1 at 50 uM incubated for 1 hr by crystal violet staining analysis relative to control; format: functional; summary of the method: as §2
Pseudomonas aeruginosa [19] = assay: Inhibition of biofilm formation of Pseudomonas aeruginosa clinical isolate 82 derived from cystic fibrosis patient sputum at 0.09 to 3.12 uM by crystal violet based staining analysis; format: functional, organism-based; settings: dose 0.09-3.12 µM; summary of the method: as §3
Pseudomonas aeruginosa [20] = assay: Induction of biofilm degradation of Pseudomonas aeruginosa clinical isolate 72 at 50 uM incubated for 1 hr by crystal violet staining analysis relative to control; format: functional; summary of the method: as §2
Pseudomonas aeruginosa [21] = assay: Induction of biofilm degradation of Pseudomonas aeruginosa clinical isolate 629 at 50 uM incubated for 1 hr by crystal violet staining analysis relative to control; format: functional; summary of the method: as §2
Pseudomonas aeruginosa [22] = assay: Antibiofilm activity against Pseudomonas aeruginosa clinical isolate 71 assessed as inhibition of biofilm formation at sub-inhibitory concentration incubated for 24 hrs by crystal violet staining based microtiter plate method; format: functional, organism-based; summary of the method: as §1
Pseudomonas aeruginosa [23] = assay: Induction of biofilm degradation of Pseudomonas aeruginosa clinical isolate 46 at 50 uM incubated for 1 hr by crystal violet staining analysis relative to control; format: functional; summary of the method: as §2
Pseudomonas aeruginosa [24] = assay: Induction of biofilm degradation of Pseudomonas aeruginosa clinical isolate 24 at sub MIC concentration incubated for 1 hr by crystal violet staining analysis; format: functional; summary of the method: as §2
Pseudomonas aeruginosa [25] = assay: Induction of biofilm degradation of Pseudomonas aeruginosa clinical isolate 172 at 50 uM incubated for 1 hr by crystal violet staining analysis relative to control; format: functional; summary of the method: as §2
Pseudomonas aeruginosa [26] = assay: Antibiofilm activity against Pseudomonas aeruginosa clinical isolate 99 assessed as inhibition of biofilm formation at sub-inhibitory concentration incubated for 24 hrs by crystal violet staining based microtiter plate method; format: functional, organism-based; summary of the method: as §1
Pseudomonas aeruginosa [27] = assay: Induction of biofilm degradation of Pseudomonas aeruginosa clinical isolate 52 at 50 uM incubated for 1 hr by crystal violet staining analysis relative to control; format: functional; summary of the method: as §2
Pseudomonas aeruginosa [28] = assay: Induction of biofilm degradation of Pseudomonas aeruginosa clinical isolate 238 at 50 uM incubated for 1 hr by crystal violet staining analysis relative to control; format: functional; summary of the method: as §2
Pseudomonas aeruginosa [29] = assay: Induction of biofilm degradation of Pseudomonas aeruginosa clinical isolate 251 at 50 uM incubated for 1 hr by crystal violet staining analysis; format: functional; summary of the method: as §2
Pseudomonas aeruginosa [30] = assay: Induction of biofilm degradation of Pseudomonas aeruginosa clinical isolate 25 at 50 uM incubated for 1 hr by crystal violet staining analysis relative to control; format: functional; summary of the method: as §2
Pseudomonas aeruginosa [31] = assay: Induction of biofilm degradation of Pseudomonas aeruginosa clinical isolate 99 at 50 uM incubated for 1 hr by crystal violet staining analysis relative to control; format: functional; summary of the method: as §2
Pseudomonas aeruginosa [32] = assay: Antibiofilm activity against Pseudomonas aeruginosa clinical isolate 46 assessed as inhibition of biofilm formation at sub-inhibitory concentration incubated for 24 hrs by crystal violet staining based microtiter plate method; format: functional, organism-based; summary of the method: as §1
Pseudomonas aeruginosa [33] = assay: Induction of biofilm degradation of Pseudomonas aeruginosa clinical isolate 82 at 50 uM incubated for 1 hr by crystal violet staining analysis relative to control; format: functional; summary of the method: as §2
Pseudomonas aeruginosa [34] = assay: Inhibition of biofilm formation of Pseudomonas aeruginosa PAO1 in patient derived CF-sputum at 0.09 to 3.12 uM by crystal violet based staining analysis; format: functional, organism-based; settings: dose 0.09-3.12 µM; summary of the method: as §3

**Q.** How did the inhibition (Pseudomonas aeruginosa [1]) turn out when `CC(C)C[C@H](NC(=O)[C@H](CC(C)C)NC(=O)[C@H](CCCCN)NC(=O)[C@H](CC(C)C)NC(=O)[C@H](CC(C)C)NC(=O)[C@H](CCCCN)NC(=O)[C@H](CCCCN)NC(=O)[C@H](CC(C)C)NC(=O)[C@H](CC(C)C)NC(=O)[C@H](CCCCN)NC(=O)[C@H](CCCCN)NC(=O)[C@H](CC(C)C)NC(=O)[C@H](CC(C)C)NC(=O)[C@H](CCCCN)NC(=O)[C@@H](N)CC(C)C)C(N)=O` was run?
**A.** Active

**Q.** And the inhibition (Pseudomonas aeruginosa [2])?
**A.** Active

**Q.** And the inhibition (Pseudomonas aeruginosa [3])?
**A.** Active

**Q.** And the inhibition (Pseudomonas aeruginosa [4])?
**A.** Active

**Q.** What about the Activity (Pseudomonas aeruginosa [5]) of the same molecule?
**A.** 60%

**Q.** What about the Activity (Pseudomonas aeruginosa [6]) of the same molecule?
**A.** 60%

**Q.** What about the inhibition (Pseudomonas aeruginosa [7]) of the same molecule?
**A.** Active

**Q.** And the inhibition (Pseudomonas aeruginosa [8])?
**A.** Active

**Q.** And the Activity (Pseudomonas aeruginosa [9])?
**A.** Active

**Q.** And the Activity (Pseudomonas aeruginosa [10])?
**A.** 60%

**Q.** And the Activity (Pseudomonas aeruginosa [11])?
**A.** Active

**Q.** What about the Activity (Pseudomonas aeruginosa [12]) of the same molecule?
**A.** 60%

**Q.** What about the Activity (Pseudomonas aeruginosa [13]) of the same molecule?
**A.** 60%

**Q.** And the “fold change (FC)” value (Pseudomonas aeruginosa [14])?
**A.** <20

**Q.** What about the inhibition (Pseudomonas aeruginosa [15]) of the same molecule?
**A.** Active

**Q.** And the Activity (Pseudomonas aeruginosa [16])?
**A.** 60%

**Q.** And the Activity (Pseudomonas aeruginosa [17])?
**A.** Active

**Q.** And the Activity (Pseudomonas aeruginosa [18])?
**A.** 60%

**Q.** And the inhibition (Pseudomonas aeruginosa [19])?
**A.** Active

**Q.** And the Activity (Pseudomonas aeruginosa [20])?
**A.** 60%

**Q.** What about the Activity (Pseudomonas aeruginosa [21]) of the same molecule?
**A.** 60%

**Q.** What about the inhibition (Pseudomonas aeruginosa [22]) of the same molecule?
**A.** Active

**Q.** And the Activity (Pseudomonas aeruginosa [23])?
**A.** 60%

**Q.** What about the Activity (Pseudomonas aeruginosa [24]) of the same molecule?
**A.** Active

**Q.** What about the Activity (Pseudomonas aeruginosa [25]) of the same molecule?
**A.** 60%

**Q.** And the inhibition (Pseudomonas aeruginosa [26])?
**A.** Active

**Q.** What about the Activity (Pseudomonas aeruginosa [27]) of the same molecule?
**A.** 60%

**Q.** And the Activity (Pseudomonas aeruginosa [28])?
**A.** 60%

**Q.** And the Activity (Pseudomonas aeruginosa [29])?
**A.** 60%

**Q.** And the Activity (Pseudomonas aeruginosa [30])?
**A.** 60%

**Q.** And the Activity (Pseudomonas aeruginosa [31])?
**A.** 60%

**Q.** What about the inhibition (Pseudomonas aeruginosa [32]) of the same molecule?
**A.** Active

**Q.** And the Activity (Pseudomonas aeruginosa [33])?
**A.** 60%

**Q.** And the inhibition (Pseudomonas aeruginosa [34])?
**A.** Active
